Source: PubChem BioAssay
Compounds with a hit are over-represented: about 2.5% of the library has one in this group of screens.
VIM-2 inhibitor: inhibitors of Pseudomonas aeruginosa VIM-2 metallo-beta-lactamase | purified VIM-2, nitrocefin hydrolysis, epi-absorbance fluorescence | inhibition, % at 5.6 µM | 290,000 tested, 0.89% active | AID 1527;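 active means inhibition above the mean of all tested compounds plus 3 SD, cutoff set per screening run, cut at about 7.5% in these data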;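 further: red hydrolysis product quenches plate fluorescence so inhibitors raise well fluorescence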
HTR2A ag: mouse HTR2A agonism via beta-arrestin recruitment; CHO-K1 mHTR2A beta-arrestin complementation, luminescence; percent of 30 µM serotonin response; activation, % at 7.6 µM; 360,000 tested, 0.66% active; AID 624169;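 active means activation above a run cutoff, the mean activation of all tested compounds plus 3 SD, cut at about 14% in these data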
Target sequence (P35363 whole entry, looked up): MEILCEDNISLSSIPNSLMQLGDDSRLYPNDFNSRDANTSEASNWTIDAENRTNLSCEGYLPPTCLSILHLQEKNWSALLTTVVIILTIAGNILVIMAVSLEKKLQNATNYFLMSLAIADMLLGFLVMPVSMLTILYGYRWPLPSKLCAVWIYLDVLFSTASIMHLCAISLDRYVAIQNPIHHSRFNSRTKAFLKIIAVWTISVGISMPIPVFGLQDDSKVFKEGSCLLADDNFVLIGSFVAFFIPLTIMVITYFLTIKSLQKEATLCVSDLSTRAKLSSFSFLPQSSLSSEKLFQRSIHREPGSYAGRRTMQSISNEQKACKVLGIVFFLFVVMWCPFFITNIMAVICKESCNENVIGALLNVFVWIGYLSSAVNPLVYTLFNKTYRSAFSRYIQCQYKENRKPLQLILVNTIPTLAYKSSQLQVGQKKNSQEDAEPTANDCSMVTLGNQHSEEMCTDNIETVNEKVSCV
dFosB act-1: enhances mouse delta FosB homodimer DNA binding; activation, % at 25 µM; purified delta FosB, TAMRA-CDK5 oligo fluorescence polarization; percent of positive-control signal above neutral wells; P13346; 340,000 tested, 0.99% active;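 active means mean activation above about 17%, with every replicate also reaching it, limit read from the data, passing the limit was not always enough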
IMP-1 inh: inhibitors of Pseudomonas aeruginosa IMP-1 metallo-beta-lactamase; purified IMP-1, nitrocefin hydrolysis, epi-absorbance fluorescence; inhibition, % at 5.6 µM; 290,000 tested, 0.45% active;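 active means inhibition above the mean plus 3 SD of all compounds in the same screening run, cut at about 4.5% in these data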
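system = purified recombinant IMP-1 beta-lactamase | amount = 0.2 nM IMP-1, as dispensed | medium = HEPES buffer pH 7.1 with ZnSO4 and Brij 35 | times = 25 °C, 15 min preincubation, 25 min reaction | detection = plate fluorescence quenching by hydrolysis product, ex 480/em 530 nm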
dFosB act-2: activators of mouse delta FosB homodimer DNA binding | activation, % at 24.9 µM | 2,400 tested, under 10 active | shares compounds with dFosB act-1 | AID 588690 | purified delta FosB, TAMRA-CDK5 oligo fluorescence polarization; normalised: neutral wells 0, positive control 100;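 active means highest replicate activation at or above 34% and every replicate reaching that threshold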;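 further: higher polarization means more probe DNA bound by delta FosB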
Each line names hits and unclear results; the compound was inactive in the other large screens (follow-up assays come after a bar, where shown).

Cc1cccc(NC(=O)Cn2nnc(C(=O)Nc3ccc(F)c(Cl)c3)c2N)c1	dFosB act-1 90 | dFosB act-2 inactive
Cn1c(=O)oc2cc(S(=O)(=O)Nc3ccc(F)cc3)ccc21	none
CCc1cc2cc3c(cc2nc1SCC(=O)Nc1c[nH]c(=O)[nH]c1=O)OCO3	dFosB act-1 70 | dFosB act-2 inactive
O=C(Nc1ccc(-c2nc3ccc(NC(=O)c4cccs4)cc3[nH]2)cc1)c1cccs1	dFosB act-1 47, IMP-1 inh 12 | dFosB act-2 inactive
Cc1c(C)c2ccc(OCC(=O)N(C)C)c(C)c2oc1=O	none
O=C(Cc1cccc2ccccc12)N/N=C/c1ccc(OC(=O)/C=C/c2ccco2)cc1	dFosB act-1 18 | dFosB act-2 inactive
Cc1ccc2nc(-c3ccc(SCC(=O)Nc4nnc(C)s4)nc3)[nH]c2c1	dFosB act-1 72 | dFosB act-2 inactive
C[C@@H]1CN([C@@H](C)CO)C(=O)c2cc(Br)cnc2O[C@@H]1CN(C)S(C)(=O)=O	none (no result: VIM-2 inhibitor, dFosB act-1, IMP-1 inh)
COc1cccc(NC(=O)Nc2nnc(CC(=O)NCc3ccccc3)s2)c1	dFosB act-1 39 | dFosB act-2 inactive
O=C(Oc1ccc(/C=N/NC(=O)c2ccccn2)cc1)c1ccc(Br)cc1	none
N#CCC(=O)N/N=C/c1cn(Cc2ccc(Cl)c(Cl)c2)c2ccccc12	dFosB act-1 51 | dFosB act-2 inactive
CN(C)CCCN(C(=O)c1ccc(S(=O)(=O)N(C)C2CCCCC2)cc1)c1nc2ccc(Br)cc2s1	dFosB act-1 22.5 | dFosB act-2 inactive
CC(C)Cc1nnc(NC(=O)CCC(=O)NCc2ccccc2Cl)s1	dFosB act-1 19.4 | dFosB act-2 inactive
N#C/C(=C(/O)COC(=O)c1ccc2c(c1)OCCO2)c1nc2ccccc2[nH]1	dFosB act-1 39 | dFosB act-2 inactive
COc1ccc(/C=N\NC(=O)c2ccc(-c3ccccc3)cc2)cc1COC(C)=O	dFosB act-1 34 | dFosB act-2 inactive
C#CCn1c(=NC(=O)c2ccc(S(=O)(=O)N3CCc4ccccc4C3)cc2)sc2cc(S(N)(=O)=O)ccc21	dFosB act-1 51 | dFosB act-2 inactive
Nc1c(C(=O)NCc2cccs2)nnn1CC(=O)Nc1cccc(Cl)c1	dFosB act-1 21 | dFosB act-2 inactive
Cc1ccc(C(=O)NCCc2nnc3ccc(NCc4ccc5c(c4)OCO5)nn23)cc1	dFosB act-1 51.4 | dFosB act-2 inactive
O=C1NC[C@@H](CCCCN2C[C@H](Cc3ccccc3)N(CCC3CCCCC3)C(=O)C2=O)N(CC2CCCCC2)C1=O	none (no result: VIM-2 inhibitor, dFosB act-1, IMP-1 inh)
COc1ccc([C@H]2C[C@@H](O)[C@H](n3cc(C4CC4)nn3)CN2Cc2cccs2)cc1	none (no result: VIM-2 inhibitor, dFosB act-1, IMP-1 inh)
CC/C(=N/NC(=O)c1ccccc1O)c1c(C)[nH]n(-c2ccccc2)c1=O	none (no result: VIM-2 inhibitor, IMP-1 inh)
Cc1cc(C(=O)N/N=C/c2cc(Br)cc(Br)c2OC(=O)c2ccccc2)n[nH]1	none (no result: HTR2A ag, dFosB act-1)
CCOC(=O)/C=c1\s/c(=C\c2c(OCC)ccc3ccccc23)c(=O)n1CC(=O)NCC1CCCO1 (stereo not drawn)	none
CN(C)S(=O)(=O)c1ccc(Cl)c(NC(=O)C2CCN(S(=O)(=O)c3cccs3)CC2)c1	none (no result: VIM-2 inhibitor, IMP-1 inh)
O=C(Oc1ccc(/C=N/NC(=O)c2ccccn2)cc1)c1cccc(Br)c1	dFosB act-1 19 | dFosB act-2 inactive
Cc1sc2ncnc(SCC(=O)c3ccc(O)cc3O)c2c1C	dFosB act-1 40.3 | dFosB act-2 inactive
Cc1csc(NC(=O)COc2ccc3c(C)cc(=O)oc3c2)n1	dFosB act-1 54.0 | dFosB act-2 inactive
CCc1ccc(NC(=O)CSc2nc3ncc(Br)cc3[nH]2)cc1	dFosB act-1 19.5 | dFosB act-2 inactive
COc1cc2c(c(OC)c1OC)C(=O)CO2	none (no result: VIM-2 inhibitor, IMP-1 inh)
Cc1ccccc1C(=O)Nc1nnc(CC(=O)N/N=C/c2ccco2)s1	dFosB act-1 40 | dFosB act-2 inactive
O=C(Cc1ccccc1)NC(NC(=S)Nc1cc(Cl)ccc1Cl)C(Cl)(Cl)Cl (stereo not drawn)	dFosB act-1 22 | dFosB act-2 inactive
CN(C)S(=O)(=O)c1cccc(C(=O)OCC(=O)c2ccc3c(c2)NC(=O)CO3)c1	none
CCOc1cccc(-c2c(C(=O)N/N=C/c3ccc(Br)cc3)nnn2-c2nonc2N)c1	dFosB act-1 29 | dFosB act-2 inactive
CCN(CC)S(=O)(=O)c1ccc(/C=C/C(=O)OCC(=O)Nc2ccc(S(N)(=O)=O)cc2)cc1	dFosB act-1 116 | dFosB act-2 inactive
O=C(CC1C[C@H](C(=O)N2CCCCC2)[C@@]2(CCc3ccccc3)c3[nH]c4ccccc4c3CCN2C1=O)NCCc1ccccn1 (stereo partly drawn)	none (no result: VIM-2 inhibitor, IMP-1 inh)
COc1cccc(C2Nc3ccc4ccccc4c3C3=C2C(=O)CCC3)c1O (stereo not drawn)	none
COc1c(C)cccc1C(=O)NC(=S)Nc1ccccc1N1CCCC1	none
C/C(=N\Nc1cc(Cl)nc(C)n1)c1ccc(C)cc1	none
COC(=O)c1ccc(Nc2ncnc3c2cnn3-c2cccc(C)c2)cc1	dFosB act-1 45 | dFosB act-2 inactive
COc1ccc(CN2CCNC(=O)C2CC(=O)N(C)C2CCCCC2)cc1OC (stereo not drawn)	none (no result: VIM-2 inhibitor, dFosB act-1, IMP-1 inh)
O=C(CSc1nnc(Cn2nnc(-c3ccccc3)n2)n1-c1ccccc1)Nc1ccc(F)cc1	none
CN(CCC#N)C(=S)NC(=O)c1ccc(S(=O)(=O)N2CCOCC2)cc1	none
C#CCOCCOCCOCCNc1nc(N2CCN(C(=O)[C@H](CCCN=C(N)N)n3cc(C(N)[C@@H](C)CC)nn3)CC2)nc(N2CCN(C(=O)[C@H](CCCCN)n3cc([C@@H](N)[C@H](C)CC)nn3)CC2)n1 (stereo partly drawn)	dFosB act-1 36 (no result: VIM-2 inhibitor, IMP-1 inh) | dFosB act-2 inactive
CCOC(=O)c1ccc(-n2cccc2/C=C2\NC(=O)NC2=O)cc1	dFosB act-1 30 (no result: VIM-2 inhibitor, IMP-1 inh) | dFosB act-2 inactive
CCN(C(=O)COC(=O)CCc1ccccc1OC)c1c(N)n(Cc2ccccc2)c(=O)[nH]c1=O	dFosB act-1 28 (no result: VIM-2 inhibitor, IMP-1 inh) | dFosB act-2 inactive
O=C1c2ccccc2C(=O)N1Cc1cccnc1	none
O=C(CN1CCN(c2ccccc2O)CC1)Nc1ccc2c(c1)OCCCO2	none (no result: VIM-2 inhibitor, IMP-1 inh)
Cc1ccc(OCCNC(=O)[C@H]2O[C@@H](n3cnc4c(N)ncnc43)[C@H](O)[C@@H]2O)cc1C	none (no result: VIM-2 inhibitor, dFosB act-1, IMP-1 inh)
Cc1c(OCC(=O)OC(C)C)ccc2c3c(c(=O)oc12)CCC3	none
COC(=O)c1cc2c(=O)c3ccccc3oc2nc1C	none
CC(C)(C)NC(=O)CSc1nc2cc(S(=O)(=O)N3CCCCC3)ccc2o1	none (no result: VIM-2 inhibitor, IMP-1 inh)
COC(=O)C(Cc1ccc(O)cc1)NC(=O)CCc1nc2ccccc2s1 (stereo not drawn)	none
COC(=O)[C@@]12C[C@@H](CC(=O)NCC3CCCCC3)C(=O)N(Cc3ccccc3)C1=CCC(C)(C)C2	none (no result: VIM-2 inhibitor, dFosB act-1, IMP-1 inh)
C=CCn1c(SCC2CCCCO2)nc2sc(CC)cc2c1=O (stereo not drawn)	none
O=C(NCc1ccccc1)c1cnc(Cc2c[nH]c3ccccc23)c(I)c1	none (no result: VIM-2 inhibitor, dFosB act-1, IMP-1 inh)
CN(C)CCCN(C(=O)c1ccc(S(=O)(=O)N(C)C2CCCCC2)cc1)c1nc2ccc(F)cc2s1	none
CCCCCc1c(-c2ccccc2OC)ncn1CCc1ccccc1OC	none (no result: VIM-2 inhibitor, dFosB act-1, IMP-1 inh)
